Assay [1] concerns Fusarium verticillioides. Description: Antifungal activity against Fusarium verticillioides CGMCC 3.2835 at 20 ug/ml after 48 hr by Alamar blue assay. It is filed as functional, organism-based. In general terms: The colour change of resazurin is a common sign of viable cells or microbes.
Assay [2] deals with Verticillium albo-atrum. Description: Antifungal activity against Verticillium albo-atrum CGMCC 3.4306 at 20 ug/ml after 48 hr by Alamar blue assay. The format is functional, organism-based.
Assay [3] has as its system Fusarium graminearum. Description: Antifungal activity against Fusarium graminearum CGMCC 3.2873 at 20 ug/ml after 48 hr by Alamar blue assay. The format is functional, organism-based.
Assay [4] deals with Fusarium oxysporum. Description: Antifungal activity against Fusarium oxysporum CGMCC 3.2830 at 20 ug/ml after 48 hr by Alamar blue assay. The format is functional, organism-based.
Assay [5] relates to Alternaria longipes. Description: Antifungal activity against Alternaria longipes CGMCC 3.2875 at 20 ug/ml after 48 hr by Alamar blue assay. The format is functional, organism-based.
For assay [6], the system named is Fusarium oxysporum. Description: Antifungal activity against Fusarium oxysporum CGMCC 3.2830 after 48 hr by Alamar blue assay. As to conditions: CGMCC 3.2830, 48 h. The format is functional. An outline of the steps:
(§1)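 NCCLS-based broth microdilution, run in triplicate. Fungi were kept on PDA, and the inoculum was grown in broth at 28 °C for 48 h, then set to a final 10^4 hyphae/mL in PDB. Samples were serially diluted from a 10 mg/mL DMSO stock, with 10% Alamar blue as indicator, and incubated at 28 °C for 48 h. Fluorescence was read at 544/590 nm. MIC was the lowest concentration giving complete growth inhibition.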

Assay [7] has as its system Verticillium albo-atrum. Description: Antifungal activity against Verticillium albo-atrum CGMCC 3.4306 after 48 hr by Alamar blue assay. It is filed as functional. As to conditions: CGMCC 3.4306, 48 h. In a few lines: as §1
Assay [8] concerns Fusarium graminearum. The experiment in a line: Antifungal activity against Fusarium graminearum CGMCC 3.2873 after 48 hr by Alamar blue assay. The conditions noted are these: CGMCC 3.2873, 48 h. The format is functional. An outline of the steps:
as §1

The subject of assay [9] is Fusarium verticillioides. Description: Antifungal activity against Fusarium verticillioides CGMCC 3.2835 after 48 hr by Alamar blue assay. The format is functional. The conditions noted are these: CGMCC 3.2835, 48 h. In a few lines: as §1
Assay [10] relates to Alternaria longipes. Description: Antifungal activity against Alternaria longipes CGMCC 3.2875 after 48 hr by Alamar blue assay. The format is functional. The conditions noted are these: CGMCC 3.2875, 48 h. In a few lines:
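Run in triplicate per NCCLS recommendations. The strain was grown on PDA, and inoculum came from broth cultures (28 °C, 48 h), with a final suspension of 10^4 hyphae/mL in PDB. Samples were serially diluted from a 10 mg/mL DMSO stock, with 10% Alamar blue as indicator. After 28 °C for 48 h, fluorescence was read at Ex/Em 544/590 nm. MIC is the lowest concentration giving complete growth inhibition, taken from inhibition-versus-concentration plots.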

In brackets after ≈: the same amount, converted by molar mass. Activity calls are given as the source filed them. No cut-off for these calls is given here.

As for `CCc1c(OC)cc2c(c1O)C(=O)C=C(OC)[C@@]2(O)C[C@@H](O)C(=O)OC`, the outcome in [1], in [2], in assay [3], in assay [4] and in assay [5] was inactive.

In general, MIC refers to the least concentration at which growth counts as inhibited. Low readings indicate inhibition by little substance, high ones a need for much substance. In the case of `COC(=O)Nc1nc2ccccc2[nH]1` [CARBENDAZIM], the MIC in [6] amounted to 0.63 mg/L (≈ 3.3 µM); in assay [7], 0.63 mg/L (≈ 3.3 µM); in [8], 2.5 mg/L (≈ 13.1 µM); in assay [9], 0.63 mg/L (≈ 3.3 µM). Further, the outcome in assay [5] was inactive.

`CCc1c(OC)cc2c(c1O)C(=O)C=C(OC)[C@@]21C[C@@H](O)C(=O)O1` [PERENNIPORIDE A]: the MIC in assay [6] was 10 mg/L (≈ 29.9 µM); in [7], 20 mg/L (≈ 59.8 µM); in [8], 20 mg/L (≈ 59.8 µM); in assay [10] it was 10 mg/L (≈ 29.9 µM); in assay [9], 20 mg/L (≈ 59.8 µM).

Regarding `CCc1c(OC)cc2c(c1O)C(=O)C[C@]1(OC)OC(=O)[C@H](O)C[C@@]21O`, the outcome in assay [1], in assay [2], in assay [3], in assay [4] and in assay [5] was inactive.

Turning to `CCc1c(OC)cc2c(c1O)C(=O)C[C@@]1(OC)O[C@@H](C(=O)OC)C[C@@]21O`, the outcome in [1], in assay [2], in assay [3], in assay [4] and in [5] was inactive.

Values taken from ChEMBL document CHEMBL3045540, “Naphthalenones from a Perenniporia sp. inhabiting the larva of a phytophagous weevil, Euops chinesis” (2012).
